Measurements: ChEMBL document CHEMBL5625195, “Identification of novel tetrahydroquinoxaline derived phenyl ureas as modulators of the hepatitis B virus nucleocapsid assembly” (Eur J Med Chem, 2023)
Activity calls are given as the source filed them. No cut-off for these calls is given here.

Tests used:
Hepatitis B virus [1] = assay: Antiviral activity against HBV infected in AML12HBV10 cells assessed as reduction viral replication incubated for 48 hrs; type: functional, organism-based; settings: AML12HBV10, 48 h
In short: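 AML12HBV10 cells were seeded at 2 x 10^4 per well without tetracycline. After one day, 2-fold serial dilutions (10 μM to 0.08 μM) were applied for 48 h. Lysates were denatured, neutralized and dot-blotted, then hybridized with a 32P-labelled riboprobe specific for HBV minus-strand DNA and read by phosphorimager. EC50 was the concentration reducing HBV DNA by 50%.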

[2] = Cytotoxicity against mouse AML12 cells assessed as reduction in cell viability incubated for 48 hrs by MTT assay; type: toxicity, cell-based; settings: AML12 cells
In short: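 Stable AML12HBV10 hepatocytes (AML12-derived), cultured without tetracycline, were exposed to 2-fold serial dilutions (50 μM to 1.56 μM) for 48 h. Viability was inspected microscopically and quantified by MTT. CC50 was the concentration lowering viability by 50%.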

Hepatitis B virus [3] = assay: Antiviral activity against HBV infected in HepDES19 cells assessed as reduction viral DNA incubated for 4 days by qPCR analysis; type: functional, organism-based; settings: HepDES19, 96 h
In short: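 HepDES19 (HepG2-derived, tetracycline-inducible HBV) cells in 24-well plates, cultured without tetracycline for 2 days, then mock or serial 2-fold compound dilutions for 4 more days. Cytoplasmic HBV core DNA was extracted and quantified by qPCR. EC50 came from triplicate biological experiments by regression.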

[4] = Cytotoxicity against human HepDES19 cells assessed as reduction in cell viability incubated for 6 days by MTT assay; type: toxicity, cell-based; settings: time 6 day
In short: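 Tetracycline-free HepDES19 cells in 96-well plates were exposed to […] serial dilutions (50 μM to 0.39 μM) for 6 days. Viability was checked by microscopy and measured by MTT. CC50 was the concentration reducing viability by 50%.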

Hepatitis B virus [5] = assay: Antiviral activity against HBV infected in AML12HBV10 cells assessed as change in total viral RNA at 1 to 5 uM after 2 days by Northern blot hybridization; type: functional, organism-based; settings: dose 1-5 µM, time 2.0 day
In short: (§1)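 AML12HBV10 cells in 24-well plates were kept with or without tetracycline for 24 h. Tet-maintained cells served as the no-pgRNA negative control. Cells were then mock (DMSO) or compound treated for 48 h. Total viral RNA and encapsidated pgRNA were read by Northern blot with rRNA as loading control. Core protein was read by Western blot (C-terminal 14-residue antibody, β-actin control), capsids by native particle gel assay, and replication intermediates by Southern blot.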

Hepatitis B virus [6] = assay: Antiviral activity against HBV infected in AML12HBV10 cells assessed as change in core protein at 1 to 5 uM after 2 days by Northern blot hybridization; type: functional, organism-based; settings: dose 1-5 µM, time 2.0 day; in short: as §1
Hepatitis B virus [7] = assay: Antiviral activity against HBV infected in AML12HBV10 cells assessed as decrease in capsid assembly at 1 to 5 uM after 2 days by Northern blot hybridization; type: functional, organism-based; settings: dose 1-5 µM, time 2.0 day
In short: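 AML12HBV10 cells (mouse hepatocyte line carrying tetracycline-inducible, envelope-deficient HBV genome) in 24-well plates. Tetracycline was removed for 24 h before treatment; tetracycline-maintained cells served as negative control. Cells were mock (DMSO) or compound treated for a further 48 h. Intracellular capsids and core-associated DNA were resolved by native agarose gel particle assay.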

Hepatitis B virus [8] = assay: Antiviral activity against HBV infected in AML12HBV10 cells assessed as decrease in encapsidated pgRNA at 1 to 5 uM after 2 days by Northern blot hybridization; type: functional, organism-based; settings: dose 1-5 µM, time 2.0 day
In short: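 AML12HBV10 cells were induced by tetracycline withdrawal for 24 h, then mock (DMSO) or compound treated for 48 h, with tetracycline-maintained cells as negative control. Encapsidated pgRNA was detected by Northern blot hybridization, using ribosomal RNA as loading control.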

Hepatitis B virus [9] = assay: Antiviral activity against HBV infected in AML12HBV10 cells assessed as decrease in viral DNA replication at 1 to 5 uM after 2 days by Northern blot hybridization; type: functional, organism-based; settings: dose 1-5 µM, time 2.0 day; in short: as §1

Compound | EC50 (Hepatitis B virus [1]) | CC50 at 48 h [2] | also measured
O=C(Nc1ccc(F)c(Cl)c1)N1CCNc2cc(F)c(F)cc21 | 1780 nM | > 100 µM | –
O=C(Nc1ccc(C(O)(C(F)(F)F)C(F)(F)F)cc1)N1CCNc2ccccc21 | > 10000 nM | > 20 µM | –
O=C(Nc1ccc(F)c(Cl)c1)N1CCN[C@H]2CCCC[C@H]21 (relative stereo) | > 10000 nM | > 100 µM | –
O=C(Nc1ccnc(Cl)c1)N1CCN(C(=O)Nc2ccc(F)c(Cl)c2)c2ccccc21 | 1110 nM | > 20 µM | –
CC1CNc2ccccc2N1C(=O)Nc1ccc(F)c(Cl)c1 (stereo not drawn) | 3020 nM | > 100 µM | –
O=C(Nc1ccc(F)c(C(F)(F)F)c1)N1CCNc2ccccc21 | 320 nM | > 20 µM | –
O=C(Nc1ccc(F)c(Cl)c1)N1CCc2cccnc21 | > 10000 nM | > 25 µM | –
O=C(Nc1cccc(Cl)c1)N1CCN(C(=O)Nc2ccc(F)c(Cl)c2)c2ccccc21 | 650 nM | > 100 µM | –
O=C(Nc1cc(Cl)ccc1F)N1CCNc2ccccc21 | 770 nM | > 100 µM | –
O=C(NCc1cccc(Cl)c1)N1CCNc2ccccc21 | 8070 nM | > 100 µM | –
O=C(Nc1ccc(F)c(C(F)F)c1)N1c2ccccc2NCC1CN1CCC(F)(F)CC1 (stereo not drawn) | 100 nM | > 50 µM | EC50 (Hepatitis B virus [3]): 40 nM; CC50 at 144 h [4]: 29.3 µM
O=C(Nc1ccc(F)c(Cl)c1)N1CC(CN2CCC(F)(F)CC2)N(C(=O)Nc2ccc(F)c(Cl)c2)c2ccccc21 (stereo not drawn) | 1610 nM | > 100 µM | –
Cc1cc(NC(=O)N2CCNc3ccccc32)ccc1F | 240 nM | > 20 µM | –
O=C(Nc1ccc(F)c(Cl)c1)N1CCc2ccccc21 | 970 nM | > 100 µM | –
O=C(Nc1ccc(F)c(Cl)c1)N1CC(CN2CCC(F)(F)C2)Nc2ccccc21 (stereo not drawn) | 5090 nM | > 100 µM | –
O=C(Cc1ccc(F)c(Cl)c1)N1CCNc2ccccc21 | > 10000 nM | > 20 µM | –
O=C(Nc1ccc(F)c(Cl)c1)C1CCNc2ccccc21 (racemic) | > 10000 nM | > 100 µM | –
O=C(Nc1cccc(Cl)c1)N1c2ccccc2NCC1CN1CCC(F)(F)CC1 (stereo not drawn) | 350 nM | > 50 µM | –
O=C(Nc1ccc(F)c(Cl)c1)N1CCN(C(=O)Nc2cc(Cl)c(F)cc2F)c2ccccc21 | 390 nM | > 20 µM | EC50 (Hepatitis B virus [3]): 950 nM; CC50 at 144 h [4]: 16.8 µM
O=C(Nc1cc(F)c(F)c(F)c1)N1c2ccccc2NCC1CN1CCC(F)(F)CC1 (stereo not drawn) | 290 nM | > 50 µM | –
NC1CCN(C(=O)Nc2ccc(F)c(Cl)c2)c2ccccc21 (racemic) | > 10000 nM | > 100 µM | –
N#Cc1cc(NC(=O)N2c3ccccc3NCC2CN2CCC(F)(F)CC2)ccc1F (stereo not drawn) | 90 nM | > 50 µM | EC50 (Hepatitis B virus [3]): 150 nM; CC50 at 144 h [4]: > 50 µM
O=C(Nc1ccc(F)c(Cl)c1)c1cccc2c1OCCO2 | – | – | EC50 (Hepatitis B virus [3]): 1020 nM; CC50 at 144 h [4]: > 50 µM
O=C1CN(C(=O)Nc2ccc(F)c(Cl)c2)c2ccccc2N1 | > 10000 nM | > 50 µM | –
O=C(Nc1cc(F)c(F)c(F)c1)N1CCN(C(=O)Nc2ccc(F)c(Cl)c2)c2ccccc21 | 320 nM | > 20 µM | –
O=C(Nc1ccc(F)c(Cl)c1)N1CCN(C(=O)Nc2ccc(F)c(Cl)c2)c2ccccc21 | 1010 nM | > 12.5 µM | Activity (Hepatitis B virus [5]): inactive; Activity (Hepatitis B virus [6]): inactive; Activity (Hepatitis B virus [7]): Active; Activity (Hepatitis B virus [8]): Active; Activity (Hepatitis B virus [9]): Active

The next lines start with results.

EC50 (Hepatitis B virus [1]) | Compound | CC50 at 48 h [2] | also measured
> 10000 nM | O=S(=O)(Nc1ccc(F)c(Cl)c1)N1CCNc2ccccc21 | > 100 µM | –
340 nM | O=C(Nc1ccc(F)c(C(F)(F)F)c1)N1c2ccccc2NCC1CN1CCC(F)(F)CC1 (stereo not drawn) | 31.4 µM | –
520 nM | N#Cc1cc(NC(=O)N2CCNc3ccccc32)ccc1F | > 20 µM | –
390 nM | O=C(Nc1ccc(F)c(F)c1)N1c2ccccc2NCC1CN1CCC(F)(F)CC1 (stereo not drawn) | > 50 µM | –
280 nM | O=C(Nc1ccc(F)c(Cl)c1)N1c2ccccc2NCC1CN1CCC(F)(F)CC1 (stereo not drawn) | > 50 µM | –
630 nM | O=C(Nc1cc(F)c(F)c(F)c1)N1CCNc2ccccc21 | > 100 µM | –
> 10000 nM | O=C(NCc1ccccc1)N1CCN(C(=O)Nc2ccc(F)c(Cl)c2)c2ccccc21 | > 20 µM | –
1660 nM | [N-]=[N+]=Nc1ccc(NC(=O)N2CCNc3ccccc32)cc1Cl | > 100 µM | –
> 10000 nM | O=C(Nc1ccc(F)c(Cl)c1)N1CC2(CCCC2)Nc2ccccc21 | > 100 µM | –
7340 nM | O=C(Nc1ccccc1)N1CCN(C(=O)Nc2ccc(F)c(Cl)c2)c2ccccc21 | > 12.5 µM | –
> 10000 nM | O=C(Nc1ccc(F)c(Cl)c1)N1CCN(C(=O)Nc2ccc(F)c(Cl)c2)[C@H]2CCCC[C@H]21 | > 100 µM | –
780 nM | O=C(Nc1ccc(F)c(Cl)c1)N1c2ccccc2NCC1c1ccccc1 (stereo not drawn) | > 50 µM | –
1140 nM | O=C(Nc1ccc(F)c(Cl)c1)N1CC(CN2CCC(F)(F)C2)N(C(=O)Nc2ccc(F)c(Cl)c2)c2ccccc21 (stereo not drawn) | > 100 µM | –
> 10000 nM | CC1CN(C(=O)Nc2ccc(F)c(Cl)c2)c2ccccc2N1 (stereo not drawn) | > 50 µM | –
1700 nM | O=C(Nc1ccc(F)c(Cl)c1)N1c2ccccc2NCC1CN1CCC(F)(F)C1 (stereo not drawn) | > 100 µM | –
2030 nM | O=C(Nc1ccc(F)c(Cl)c1)N1CC(CN2CCOCC2)N(C(=O)Nc2ccc(F)c(Cl)c2)c2ccccc21 (stereo not drawn) | > 100 µM | –
4500 nM | CC(C)C1CNc2ccccc2N1C(=O)Nc1ccc(F)c(Cl)c1 (stereo not drawn) | > 100 µM | –
> 10000 nM | CC1(C)CCN(CC2CNc3ccccc3N2C(=O)Nc2ccc(F)c(Cl)c2)CC1 (stereo not drawn) | > 40 µM | –
5760 nM | O=C(Nc1cccnc1)N1CCN(C(=O)Nc2ccc(F)c(Cl)c2)c2ccccc21 | > 100 µM | –
1550 nM | O=C(Nc1ccc(F)c(Cl)c1)N1CCCc2ccccc21 | > 100 µM | –
> 10000 nM | O=C(Nc1ccc(F)c(Cl)c1)N1CC(CN2CCOCC2)Nc2ccccc21 (stereo not drawn) | > 20 µM | –
930 nM | O=C(Nc1cc(F)c(F)c(Cl)c1)N1CCNc2ccccc21 | > 100 µM | –
10000 nM | O=C(Nc1ccc(F)c(Cl)c1)N1CC(c2ccccc2)Nc2ccccc21 (stereo not drawn) | > 50 µM | –
7300 nM | O=C(Nc1ccc(F)c(Cl)c1)N1c2ccccc2NCC1CN1CCOCC1 (stereo not drawn) | > 40 µM | –
1130 nM | O=C(Nc1cccc(Cl)c1)N1CCNc2ccccc21 | > 100 µM | –
190 nM | O=C(Nc1ccc(F)c(C(F)F)c1)N1CCNc2ccccc21 | > 20 µM | –
> 10000 nM | O=C(Nc1ccc(F)c(Cl)c1)N1CCN(CCCCF)c2ccccc21 | > 50 µM | –
4320 nM | O=C(Nc1ccc(F)c(Cl)c1)N1CC(CN2CCC(F)(F)CC2)Nc2ccccc21 (stereo not drawn) | > 100 µM | –
> 10000 nM | O=C(Nc1ccc(F)c(Cl)c1)N1CCCCc2ccccc21 | > 100 µM | –
270 nM | Cc1cc(NC(=O)N2c3ccccc3NCC2CN2CCC(F)(F)CC2)ccc1F (stereo not drawn) | > 50 µM | –
